Reference: ChEMBL document CHEMBL1137301 (J Med Chem, 2006)

Experiments:
[1] = biological target: T1, Melatonin receptor type 1B (Homo sapiens, UniProt P49286); test: Displacement of 2-[125I]iodomelatonin from human MT2 receptor expressed in NIH3T3 cells; format: cell-based
T1 sequence (P49286 whole entry): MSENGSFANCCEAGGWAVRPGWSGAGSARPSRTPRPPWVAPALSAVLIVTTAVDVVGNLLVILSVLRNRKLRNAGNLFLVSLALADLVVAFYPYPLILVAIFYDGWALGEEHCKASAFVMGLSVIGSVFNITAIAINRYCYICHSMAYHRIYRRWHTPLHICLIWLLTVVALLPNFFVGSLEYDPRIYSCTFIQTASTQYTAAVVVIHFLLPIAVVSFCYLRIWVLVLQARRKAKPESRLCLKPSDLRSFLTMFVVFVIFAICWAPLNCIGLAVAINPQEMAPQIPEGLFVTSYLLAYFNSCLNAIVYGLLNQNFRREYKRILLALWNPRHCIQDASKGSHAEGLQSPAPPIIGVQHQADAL

[2] = biological target: T2, Melatonin receptor type 1A (Homo sapiens, UniProt P48039); test: Displacement of 2-[125I]iodomelatonin from human MT1 receptor expressed in NIH3T3 cells; format: cell-based
[3] = biological target: T2, Melatonin receptor type 1A; test: Intrinsic activity at human MT1 receptor expressed in NIH3T3 cells assessed as stimulation of [35S]GTPgammaS binding relative to MLT; format: functional, cell-based
[4] = biological target: T3, Melatonin receptor type 1B (Homo sapiens) (UniProt P49286); test: Intrinsic activity at human MT2 receptor expressed in NIH3T3 cells assessed as stimulation of [35S]GTP-gamma-S binding relative to MLT; format: functional, cell-based
T3 sequence (whole entry): T1 sequence (P49286 whole entry)

[5] = biological target: T3, Melatonin receptor type 1B (Homo sapiens); test: (§1) Activity at human MT2 receptor expressed in NIH3T3 cells assessed as inhibition of MLT-stimulated [35S]GTPgammaS binding; format: functional, cell-based
In short: (§2)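 Antagonism was measured in [35S]GTPγS binding on human MT2 NIH3T3 membranes (30 min, 30 °C; GDP 50 µM, NaCl 100 mM, MgCl2 3 mM). MLT concentration-response curves were run alone and with antagonist at 1, 10, 100 and 1000 nM.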

[6] = biological target: T2, Melatonin receptor type 1A; test: Activity at human MT1 receptor expressed in NIH3T3 cells assessed as inhibition of MLT-stimulated [35S]GTP-gamma-S binding; format: functional, cell-based; conditions: filed as partial agonist
[7] = biological target: Melatonin receptor (Homo sapiens) (UniProt P48039+P49286); test: Selectivity for human MT2 receptor over MT1 receptor; format: protein assay
In short: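 Incubation was 90 min at 37 °C in 50 mM Tris/HCl, pH 7.4, with nonspecific binding defined by 10 µM MLT. Ki came from IC50 via Cheng-Prusoff, mean of at least three runs in duplicate. The ratio compares MT1 and MT2 Ki.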

[8] = biological target: T1, Melatonin receptor type 1B; test: as §1; format: functional, cell-based; conditions: read-out: pA2 (converted); in short: as §2

Melatonin receptor (Homo sapiens), sequence (P48039 whole entry, looked up, one chain of several): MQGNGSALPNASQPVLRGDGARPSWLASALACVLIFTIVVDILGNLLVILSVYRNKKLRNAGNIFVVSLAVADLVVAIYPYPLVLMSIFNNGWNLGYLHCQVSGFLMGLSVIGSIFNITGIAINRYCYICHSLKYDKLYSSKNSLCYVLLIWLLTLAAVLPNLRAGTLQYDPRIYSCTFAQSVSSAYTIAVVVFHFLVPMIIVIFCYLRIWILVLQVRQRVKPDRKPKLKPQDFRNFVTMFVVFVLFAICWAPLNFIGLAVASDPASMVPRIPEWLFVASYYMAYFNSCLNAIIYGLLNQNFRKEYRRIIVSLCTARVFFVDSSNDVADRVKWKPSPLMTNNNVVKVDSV
T2 sequence (P48039 whole entry): as the sequence (P48039 whole entry, looked up, one chain of several) above

| Ki [1] [nM] | Ki [2] [nM] | Intrinsic activity [3] | Intrinsic activity [4] | Activity ([5]; filed as partial agonist) | Activity [6] | Selectivity ratio [7] | Activity ([5]; filed as antagonist) | Kb [8] [nM] | SMILES |
| --- | --- | --- | --- | --- | --- | --- | --- | --- | --- |
| 148 | 1200 | 0.11 | 0.18 |  |  |  |  |  | CC(=O)NC/C(=C\c1ccccc1)c1ccccc1 |
| 6.03 | 69.2 | 0.24 | 0.06 |  |  |  |  |  | COc1ccc(Cc2ccccc2)c(CCNC(C)=O)c1 |
| 5.01 | 363 | 0.31 | 0.28 |  |  |  |  |  | CCC(=O)NCCC(c1ccccc1)c1cccc(OC)c1 (racemic) |
| 525 | 3630 | -0.23 | -0.15 |  |  |  |  |  | CC(=O)NC/C(=C/c1ccccc1)c1ccccc1 |
| 0.219 | 2.69 | 0.54 | 0.38 | Partial agonist | Partial agonist |  |  |  | COc1cccc(/C(=C/CNC(C)=O)c2ccccc2)c1 |
| 13.2 | 912 | -0.18 | -0.2 |  |  |  |  |  | O=C(NCC=C(c1ccccc1)c1ccccc1)C1CCC1 |
| 5.37 | 2190 | 0.24 | 0.04 |  |  | 407 |  |  | COc1cccc(C(CCNC(C)=O)c2ccccc2)c1 (racemic) |
| 0.275 | 58.9 | 0.2 | 0.34 | Partial agonist | Partial agonist | 214 |  |  | COc1cccc(C(=CCNC(C)=O)c2cccc(OC)c2)c1 |
| 204 | 692 | -0.23 | -0.18 |  |  |  |  |  | COc1cccc(C(CNC(C)=O)Cc2ccccc2)c1 (configuration not stated) |
| 191 | 525 | -0.13 | -0.25 |  |  |  |  |  | CCC(=O)NCC(Cc1ccccc1)c1cccc(OC)c1 (configuration not stated) |
| 141 | 4170 | -0.19 | -0.23 |  |  |  |  |  | CC(=O)NCCC(c1ccccc1)c1ccccc1 |
| 1.55 | 257 | -0.04 | -0.02 |  |  |  |  |  | COc1cccc(/C(=C\CNC(=O)C2CCC2)c2ccccc2)c1 |
| 11.5 | 513 | -0.03 | 0.19 |  |  |  |  |  | CC(=O)NCC=C(c1ccccc1)c1ccccc1 |
| 661 | 389 | 0.24 | 0.48 |  |  |  |  |  | CCC(=O)NCCc1cccc(Cc2ccccc2)c1 |
| 0.525 | 93.3 | 0.29 | 0.13 |  |  | 178 | Antagonist | 0.389 | COc1cccc(/C(=C/CNC(=O)C2CCC2)c2ccccc2)c1 |
| 417 | 708 | -0.3 | -0.43 |  |  |  |  |  | CC(=O)NCC(Cc1ccccc1)c1ccccc1 (configuration not stated) |
| 2.51 | 229 | 0.45 | 0.3 |  |  |  |  |  | COc1cccc(/C(=C\CNC(C)=O)c2ccccc2)c1 |
| 2.63 | 550 | 0.21 | 0.27 |  |  | 209 |  |  | CCCC(=O)NCCC(c1ccccc1)c1cccc(OC)c1 (racemic) |
